Measurements: ChEMBL document CHEMBL3627606, “Development of Novel, CNS Penetrant Positive Allosteric Modulators for the Metabotropic Glutamate Receptor Subtype 1 (mGlu1), Based on an N-(3-Chloro-4-(1,3-dioxoisoindolin-2-yl)phenyl)-3-methylfuran-2-carboxamide Scaffold, That Potentiate Wild Type and Mutant mGlu1 Receptors Found in …” (J Med Chem, 2015)

Key:
[1] = biological target: T1, Metabotropic glutamate receptor 1 (Homo sapiens, UniProt Q13255); assay: Positive allosteric modulation of human mGlu1 receptor in HEK293 cells assessed as potentiation of glutamate-induced calcium mobiliztion by Fluo-4AM dye based fluorescence analysis; assay type: functional, cell-based; settings: read-out: EC50
Target sequence in this assay (Q13255 whole entry): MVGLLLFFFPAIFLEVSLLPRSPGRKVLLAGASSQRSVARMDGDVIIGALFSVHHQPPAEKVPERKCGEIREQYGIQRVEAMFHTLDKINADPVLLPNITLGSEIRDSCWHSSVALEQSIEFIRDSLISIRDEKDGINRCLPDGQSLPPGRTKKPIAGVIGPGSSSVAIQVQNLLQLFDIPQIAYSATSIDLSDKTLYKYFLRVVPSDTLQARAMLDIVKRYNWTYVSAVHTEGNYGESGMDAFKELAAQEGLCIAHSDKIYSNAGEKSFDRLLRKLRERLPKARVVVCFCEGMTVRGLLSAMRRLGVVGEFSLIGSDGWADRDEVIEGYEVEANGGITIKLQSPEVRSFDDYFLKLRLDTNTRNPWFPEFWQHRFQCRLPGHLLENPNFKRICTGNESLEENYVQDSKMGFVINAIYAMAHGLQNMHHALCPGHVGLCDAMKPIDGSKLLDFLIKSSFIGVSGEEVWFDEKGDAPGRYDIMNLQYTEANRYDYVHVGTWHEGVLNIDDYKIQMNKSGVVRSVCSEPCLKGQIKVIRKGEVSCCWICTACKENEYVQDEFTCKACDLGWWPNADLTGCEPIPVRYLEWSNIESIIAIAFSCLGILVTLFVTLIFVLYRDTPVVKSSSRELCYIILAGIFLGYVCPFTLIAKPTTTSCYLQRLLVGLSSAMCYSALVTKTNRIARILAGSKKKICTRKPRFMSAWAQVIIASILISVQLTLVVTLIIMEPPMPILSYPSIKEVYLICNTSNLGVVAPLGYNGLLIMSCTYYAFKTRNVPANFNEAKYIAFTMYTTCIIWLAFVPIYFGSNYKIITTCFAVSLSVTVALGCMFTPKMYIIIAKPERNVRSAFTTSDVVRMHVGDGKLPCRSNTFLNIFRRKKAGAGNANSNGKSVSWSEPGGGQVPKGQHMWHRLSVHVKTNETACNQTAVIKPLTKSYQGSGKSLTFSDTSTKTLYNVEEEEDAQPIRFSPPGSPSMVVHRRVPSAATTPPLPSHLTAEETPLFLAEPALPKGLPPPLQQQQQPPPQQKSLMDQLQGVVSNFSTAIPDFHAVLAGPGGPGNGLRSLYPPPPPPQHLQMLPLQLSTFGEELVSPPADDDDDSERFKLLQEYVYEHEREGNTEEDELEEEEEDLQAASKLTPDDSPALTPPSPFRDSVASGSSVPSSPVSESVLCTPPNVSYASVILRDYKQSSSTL

Plasma [2] = assay: Drug level in human plasma treated with N-(3-chloro-4-(5-chloro-1,3-dioxoisoindolin-2-yl)phenyl)-3-methylfuran-2-carboxamide at 10 uM after 4 hrs by mass spectrometry; assay type: ADME, cell-free
Method in brief: (§1)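 Compound incubated at 10 μM in rat or human plasma at 37 °C. Samples taken at 0 and 4 h were analysed by mass spectrometry for parent and metabolites.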

Plasma [3] = assay: Drug level in rat plasma treated with N-(3-chloro-4-(5-chloro-1,3-dioxoisoindolin-2-yl)phenyl)-3-methylfuran-2-carboxamide at 10 uM after 4 hrs by mass spectrometry; assay type: ADME, cell-free; method in brief: as §1
[4] = biological target: T1, Metabotropic glutamate receptor 1; assay: Positive allosteric modulation of human mGlu1 receptor in HEK293 cells assessed as potentiation of glutamate-induced calcium mobiliztion by Fluo-4AM dye based fluorescence analysis relative to glutamate; assay type: functional, cell-based
Target sequence in this assay (Q13255 19-1194 limits assumed): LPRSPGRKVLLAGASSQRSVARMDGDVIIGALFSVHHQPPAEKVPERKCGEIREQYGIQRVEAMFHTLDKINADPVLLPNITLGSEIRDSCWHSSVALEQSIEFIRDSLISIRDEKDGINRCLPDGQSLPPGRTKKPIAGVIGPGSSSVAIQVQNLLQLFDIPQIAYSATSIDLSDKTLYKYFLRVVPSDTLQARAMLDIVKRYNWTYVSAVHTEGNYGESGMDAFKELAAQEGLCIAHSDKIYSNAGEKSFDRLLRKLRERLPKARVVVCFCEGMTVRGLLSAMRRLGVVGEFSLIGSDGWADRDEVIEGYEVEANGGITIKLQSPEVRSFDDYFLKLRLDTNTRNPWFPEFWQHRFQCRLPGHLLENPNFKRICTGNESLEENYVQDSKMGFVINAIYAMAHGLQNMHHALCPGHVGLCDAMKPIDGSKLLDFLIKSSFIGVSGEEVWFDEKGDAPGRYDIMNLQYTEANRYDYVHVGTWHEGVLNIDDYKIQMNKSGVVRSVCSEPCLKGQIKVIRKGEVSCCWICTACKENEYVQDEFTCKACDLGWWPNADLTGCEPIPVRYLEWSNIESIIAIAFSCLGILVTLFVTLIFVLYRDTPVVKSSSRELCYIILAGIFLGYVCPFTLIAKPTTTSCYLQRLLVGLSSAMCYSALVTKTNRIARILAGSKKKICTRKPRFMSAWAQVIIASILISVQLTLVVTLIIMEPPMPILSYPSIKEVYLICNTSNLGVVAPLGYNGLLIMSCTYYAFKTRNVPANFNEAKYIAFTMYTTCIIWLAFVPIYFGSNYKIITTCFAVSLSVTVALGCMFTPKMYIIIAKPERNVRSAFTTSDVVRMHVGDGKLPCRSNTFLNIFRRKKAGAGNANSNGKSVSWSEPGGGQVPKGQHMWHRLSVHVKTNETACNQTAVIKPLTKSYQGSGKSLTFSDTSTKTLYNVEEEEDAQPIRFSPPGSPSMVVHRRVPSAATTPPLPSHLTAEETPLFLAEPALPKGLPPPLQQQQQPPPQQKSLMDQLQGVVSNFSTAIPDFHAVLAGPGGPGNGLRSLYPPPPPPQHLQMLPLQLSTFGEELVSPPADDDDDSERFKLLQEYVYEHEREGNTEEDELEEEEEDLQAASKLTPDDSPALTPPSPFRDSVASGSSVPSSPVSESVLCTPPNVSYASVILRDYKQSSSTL

[5] = biological target: T2, Metabotropic glutamate receptor 4 (Homo sapiens, UniProt Q14833); assay: Positive allosteric modulation of human mGlu4 receptor assessed as potentiation of glutamate-induced calcium mobiliztion by cell based assay; assay type: functional
T2 sequence (Q14833 whole entry): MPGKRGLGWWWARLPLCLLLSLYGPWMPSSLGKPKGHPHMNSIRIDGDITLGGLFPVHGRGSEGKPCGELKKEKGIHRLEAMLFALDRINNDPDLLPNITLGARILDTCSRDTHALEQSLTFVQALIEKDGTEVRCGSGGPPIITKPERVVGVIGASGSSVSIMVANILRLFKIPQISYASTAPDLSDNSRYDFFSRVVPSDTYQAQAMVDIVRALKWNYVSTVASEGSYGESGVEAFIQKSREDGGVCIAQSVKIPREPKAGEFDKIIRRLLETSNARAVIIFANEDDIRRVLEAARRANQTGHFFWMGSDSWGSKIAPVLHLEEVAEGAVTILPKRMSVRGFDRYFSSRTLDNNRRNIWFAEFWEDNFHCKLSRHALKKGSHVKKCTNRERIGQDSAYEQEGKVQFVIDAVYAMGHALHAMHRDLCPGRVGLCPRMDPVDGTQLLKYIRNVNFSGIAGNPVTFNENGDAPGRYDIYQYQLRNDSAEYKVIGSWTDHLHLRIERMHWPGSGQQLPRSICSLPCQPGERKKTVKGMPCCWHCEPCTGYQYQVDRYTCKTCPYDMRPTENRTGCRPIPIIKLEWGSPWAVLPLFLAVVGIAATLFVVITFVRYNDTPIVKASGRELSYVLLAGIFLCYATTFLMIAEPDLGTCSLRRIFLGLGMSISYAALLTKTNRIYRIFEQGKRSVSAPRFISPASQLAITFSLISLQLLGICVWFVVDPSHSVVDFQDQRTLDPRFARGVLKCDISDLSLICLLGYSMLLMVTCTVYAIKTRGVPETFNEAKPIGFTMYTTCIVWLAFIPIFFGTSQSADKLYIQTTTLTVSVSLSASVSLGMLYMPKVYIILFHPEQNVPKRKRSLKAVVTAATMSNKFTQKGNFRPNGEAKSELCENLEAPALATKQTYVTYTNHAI

Homo sapiens = species on record: Homo sapiens; assay: Selectivity index, ratio of EC50 for human mGlu4 receptor to EC50 for human mGlu1 receptor
[6] = biological target: T2, Metabotropic glutamate receptor 4; assay: Positive allosteric modulation of human mGlu4 receptor assessed as potentiation of glutamate-induced calcium mobiliztion by cell based assay relative to PHCCC

EC50 [1] [µM] | %max [4] [%] | SMILES | further results
> 10 | – | Cc1cc(C)c(C(=O)Nc2ccc(N3C(=O)c4ccccc4C3=O)c(Cl)c2)o1 | –
> 10 | – | O=C(Nc1ccc(N2C(=O)c3ccccc3C2=O)c(Cl)c1)c1ccno1 | –
– | – | Cc1ccoc1C(=O)Nc1ccc(NC(=O)c2ccc(Cl)cc2C(=O)O)c(Cl)c1 | Drug metabolism (Plasma [2]): metabolite_detected; Drug metabolism (Plasma [3]): metabolite_detected
0.033 | 91 | Cc1ccoc1C(=O)Nc1ccc(N2C(=O)c3cccc(Cl)c3C2=O)c(Cl)c1 | EC50 ([5]; read-out: EC50): 1140 nM; Ratio EC50 (Homo sapiens): 34.5; %max [6]: 163%
> 10 | – | O=C(Nc1ccc(N2C(=O)c3ccccc3C2=O)c(Cl)c1)c1cccs1 | –
> 10 | – | O=C(Nc1ccc(N2C(=O)c3ccccc3C2=O)c(Cl)c1)c1coc2ccccc12 | –
> 10 | – | O=C(Nc1ccc(N2C(=O)c3ccccc3C2=O)c(Cl)c1)c1ncco1 | –
– | – | Cc1ccoc1C(=O)Nc1ccc(N)c(Cl)c1 | Drug metabolism (Plasma [2]): metabolite_detected; Drug metabolism (Plasma [3]): metabolite_detected
> 10 | – | O=C(Nc1ccc(N2C(=O)c3ccccc3C2=O)c(Cl)c1)c1cncs1 | –
4.47 | 107 | O=C(Nc1ccc(N2C(=O)c3ccccc3C2=O)c(Cl)c1)c1cscn1 | –
0.0241 | 88 | Cc1ccoc1C(=O)Nc1ccc(N2C(=O)c3ccc(F)cc3C2=O)c(Cl)c1 | EC50 ([5]; read-out: EC50): 712 nM; EC50 ([5]; read-out: pEC50 (converted)): 724 nM; Ratio EC50 (Homo sapiens): 29.7; %max [6]: 97%
> 10 | – | O=C(Nc1ccc(N2C(=O)c3ccccc3C2=O)c(Cl)c1)c1occc1-c1ccccc1 | –
> 10 | 60 | Cc1ccc(C(=O)Nc2ccc(N3C(=O)c4ccccc4C3=O)c(Cl)c2)o1 | –
0.097 | 118 | Cc1ccoc1C(=O)Nc1ccc(N2C(=O)c3ccccc3C2=O)c(Cl)c1 | –
> 10 | 30 | O=C(Nc1ccc(N2C(=O)c3ccccc3C2=O)c(Cl)c1)c1ccc(-c2ccccc2)o1 | –
0.55 | 76 | O=C(Nc1ccc(N2C(=O)c3ccccc3C2=O)c(Cl)c1)c1ccco1 | –
0.0544 | 86 | Cc1ccc2c(c1)C(=O)N(c1ccc(NC(=O)c3occc3C)cc1Cl)C2=O | EC50 ([5]; read-out: EC50): 323 nM; Ratio EC50 (Homo sapiens): 5.9; %max [6]: 69%
> 10 | 45 | O=C(Nc1ccc(N2C(=O)c3ccccc3C2=O)c(Cl)c1)c1ccc(Br)o1 | –
